In publication PMC9364358 (RSC Advances, 2022):

Assays:
HDACs = assay: Fluorometric HDAC activity assay; format: cell-based; details: MCF-7 cells, 30 μM, 2 h
Summary of the method: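 MCF-7 cells grown in RPMI-1640 with 10% FBS and 1% penicillin at 37 °C, 5% CO2, then seeded at 5 × 10^3 cells/well. After 24 h, medium was replaced, and HDAC substrate plus test compound (final 30 μM) or trichostatin A was added for 2 h. Developer mix was then added for 30 min at 37 °C, and fluorescence was read (ex 368 nm, em 442 nm).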

MOPC-315 cell line = assay: Cytotoxicity; format: cell-based
HDAC6 = target: T1, HDAC6 (Homo sapiens, UniProt Q9UBN7); format: biochemical
T1 sequence (Q9UBN7 1-1215): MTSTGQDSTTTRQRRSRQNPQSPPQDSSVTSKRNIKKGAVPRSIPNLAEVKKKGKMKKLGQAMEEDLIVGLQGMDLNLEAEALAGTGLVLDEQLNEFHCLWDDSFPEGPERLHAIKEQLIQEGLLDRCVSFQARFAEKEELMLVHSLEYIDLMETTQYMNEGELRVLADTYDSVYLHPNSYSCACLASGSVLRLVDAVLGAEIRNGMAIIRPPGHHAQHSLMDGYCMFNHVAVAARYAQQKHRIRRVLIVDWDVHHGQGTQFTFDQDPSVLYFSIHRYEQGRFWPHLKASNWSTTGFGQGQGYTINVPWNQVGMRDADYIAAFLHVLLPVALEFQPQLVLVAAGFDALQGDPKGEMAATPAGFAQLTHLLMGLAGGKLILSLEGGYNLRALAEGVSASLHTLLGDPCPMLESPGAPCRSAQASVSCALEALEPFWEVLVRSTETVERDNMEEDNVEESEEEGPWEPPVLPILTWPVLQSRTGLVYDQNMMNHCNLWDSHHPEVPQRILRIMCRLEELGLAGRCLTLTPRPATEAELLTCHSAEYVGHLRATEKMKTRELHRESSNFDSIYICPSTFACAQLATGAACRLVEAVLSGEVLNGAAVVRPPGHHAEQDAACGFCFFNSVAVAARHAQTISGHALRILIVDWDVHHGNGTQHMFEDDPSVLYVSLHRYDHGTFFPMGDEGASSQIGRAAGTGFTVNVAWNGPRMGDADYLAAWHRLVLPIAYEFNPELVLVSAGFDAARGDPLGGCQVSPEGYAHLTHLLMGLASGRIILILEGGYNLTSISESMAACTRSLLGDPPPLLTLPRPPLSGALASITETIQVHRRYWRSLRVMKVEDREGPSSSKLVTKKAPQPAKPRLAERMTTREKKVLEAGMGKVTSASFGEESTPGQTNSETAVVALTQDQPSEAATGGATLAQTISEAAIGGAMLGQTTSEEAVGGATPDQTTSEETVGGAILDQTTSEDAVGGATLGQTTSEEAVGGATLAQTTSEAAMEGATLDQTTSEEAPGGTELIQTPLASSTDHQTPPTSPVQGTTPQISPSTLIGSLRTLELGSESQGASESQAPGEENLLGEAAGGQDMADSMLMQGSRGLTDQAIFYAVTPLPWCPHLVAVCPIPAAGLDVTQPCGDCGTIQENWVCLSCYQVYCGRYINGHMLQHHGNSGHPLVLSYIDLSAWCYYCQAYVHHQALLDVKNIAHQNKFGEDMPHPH
Summary of the method: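 HDAC6 enzyme was incubated 30 min with test compound at graded concentrations (DMSO) and HDAC substrate 2 (200 μM stock) in HDAC assay buffer with BSA (1 mg mL−1 stock). The reaction was stopped with HDAC assay developer for 15 min at room temperature, and fluorescence was read at 485/528 nm. A reference HDAC inhibitor served as positive control.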

inhibition at 5 µM (HDAC6): 64.5%
Compound: O=C(/C=C/c1cccc(S(=O)(=O)Nc2ccccc2)c1)NO [Belinostat]
pan-HDAC inhibitory activity (HDAC activity, fluorescence signal) (HDACs): the activity was decreased | IC50 (MOPC-315 cell line; Mus musculus, MOPC 315, 24 h, MOPC-315 cell line, 24 h incubation): 318 ± 49 nM | Fold change (MOPC-315 cell line; potency relative to belinostat (belinostat = 1.000), MOPC-315): 1.000
